How the values were obtained:
HEK293 [1] = assay: Cytotoxicity against human HEK293 cells over expressing human NET assessed as cell viability after 48 hrs by neutral red assay; type: cell-based; conditions: HEK293, 48 h
Method in brief: (§1)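 Stably transfected HEK293 lines, passage ≤30, kept in DMEM with 10% FBS, 2 mM L-glutamine and Geneticin. Cells seeded at 5x10^4/well and grown to sub-confluence (24-36h), then exposed 48h. Neutral red uptake for 3 ± 1 h, then ethanol/acetic acid solubilisation, A540 minus 690 nm. Viability taken relative to vehicle. Range 1 µM-1 mM, 4 concentrations in triplicate on two independent days. pEC50 from sigmoidal fit (Hill slope 1).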

SH-SY5Y = assay: Cytotoxicity against human SH-SY5Y cells assessed as cell viability after 48 hrs by neutral red assay; type: cell-based
Method in brief: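 SH-SY5Y grown in DMEM/F12 (1:1) with 10% FBS, 1 mM pyruvate, 2 mM glutamine and 0.1 mM non-essential amino acids, at 37 °C. Seeded 5x10^4 cells/well, treated 48 h, then neutral red uptake for 3 ± 1 h. Absorbance read at 540 nm (690 nm background). Viability was expressed as % of vehicle-treated cells. pEC50 came from a nonlinear sigmoidal fit (Hill slope 1), with 4 concentrations in triplicate on two separate days.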

HEK293 [2] = assay: Cytotoxicity against human HEK293 cells over expressing human DAT assessed as cell viability after 48 hrs by neutral red assay; type: cell-based; conditions: HEK293, 48 h; method in brief: as §1
HEK293 [3] = assay: Cytotoxicity against human HEK293 cells over expressing human SERT assessed as cell viability after 48 hrs by neutral red assay; type: cell-based; conditions: HEK293, 48 h; method in brief: as §1
HEK293 [4] = assay: Cytotoxicity against human HEK293 cells assessed as cell viability after 48 hrs by neutral red assay; type: cell-based; conditions: HEK293, 48 h
Method in brief: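 HEK293 cells grown in DMEM with 10% FBS and 2 mM L-glutamine. Seeded at 5x10^4 cells/well and grown to sub-confluence (24-36 h), then exposed 48 h. Neutral red dye was added for 3 ± 1 h, then solubilised in 50% ethanol-1% acetic acid. A540 read with A690 background. Viability was taken as % of vehicle. pEC50 came from a sigmoidal fit (Hill slope 1) over 4 concentrations, triplicate, two independent days.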

PC-12 [5] = assay: Cytotoxicity against rat PC12 cells assessed as cell viability after 48 hrs by neutral red assay; type: cell-based; conditions: PC-12, 48 h
Method in brief: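 PC-12 (rat pheochromocytoma) cells on collagen were differentiated 7 days with 100 ng/ml NGF in low-serum DMEM/F12. Seeded at 5x10^4/well, then exposed 48h. Neutral red uptake for 3 ± 1 h, solubilised, A540 (690 nm background). Viability taken against vehicle. Tested 1 µM-1 mM, 4 concentrations in triplicate on two independent days. pEC50 by sigmoidal non-linear regression (Hill slope 1).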

[6] = target: Sodium-dependent serotonin transporter (Homo sapiens, UniProt P31645); assay: Binding affinity to human SERT
Chain of Sodium-dependent serotonin transporter (P31645 whole entry): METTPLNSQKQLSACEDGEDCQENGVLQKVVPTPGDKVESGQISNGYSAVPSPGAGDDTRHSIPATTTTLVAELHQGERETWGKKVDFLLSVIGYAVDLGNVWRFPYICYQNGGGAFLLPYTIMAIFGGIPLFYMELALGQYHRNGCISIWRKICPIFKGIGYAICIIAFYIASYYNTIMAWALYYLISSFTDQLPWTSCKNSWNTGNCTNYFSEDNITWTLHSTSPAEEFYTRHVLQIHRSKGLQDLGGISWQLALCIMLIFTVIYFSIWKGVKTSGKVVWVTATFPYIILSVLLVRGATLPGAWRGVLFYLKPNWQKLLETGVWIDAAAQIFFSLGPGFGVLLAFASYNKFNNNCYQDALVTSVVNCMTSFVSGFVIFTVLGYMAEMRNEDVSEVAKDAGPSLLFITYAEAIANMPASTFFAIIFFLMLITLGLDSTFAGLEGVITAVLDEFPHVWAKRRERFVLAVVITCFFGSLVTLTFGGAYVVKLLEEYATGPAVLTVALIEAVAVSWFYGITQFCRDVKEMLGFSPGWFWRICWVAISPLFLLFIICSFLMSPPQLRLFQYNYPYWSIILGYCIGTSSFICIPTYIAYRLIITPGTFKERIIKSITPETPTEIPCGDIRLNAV

PC-12 [7] = assay: Cytotoxicity against rat PC12 cells assessed as cell viability at 1 mM after 48 hrs by neutral red assay; type: cell-based; conditions: pc-12, 48 h, 1000 µM
Method in brief: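 Undifferentiated PC-12 cells (rat pheochromocytoma) were seeded at 5x10^4 on collagen and differentiated for seven days with 100 ng/ml NGF in low-serum DMEM/F12. They were then exposed for 48 h to single concentrations. Neutral red staining lasted 3 ± 1 h, with absorbance at 540 nm (690 nm background). Viability was taken as % of vehicle, and each concentration was compared with untreated cells by one-way ANOVA.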

[8] = Selectivity ratio of IC50 for SERT to IC50 for NET
[9] = Selectivity ratio of IC50 for SERT to IC50 for DAT

Compound	EC50 (HEK293 [1]) [µM]	EC50 (SH-SY5Y) [µM]	EC50 (HEK293 [2]) [µM]	EC50 (HEK293 [3]) [µM]	EC50 (HEK293 [4]) [µM]	EC50 (PC-12 [5]) [µM]	IC50 [6] [µM]	Activity (PC-12 [7])	Ratio IC50 [8]	Ratio IC50 [9]
CCc1nc(Cc2ccc(SC)cc2)c(C)cc1-c1ccc(SC)cc1	29.5	178	26.9	34.7	18.6	29.5	–	–	–	–
CC(N)Cc1ccc2c(c1)OCO2 (configuration not stated) [TENAMFETAMINE]	589	–	5890	692	–	–	0.478	–	–	–
CSc1ccc(CC(Cc2ccc(SC)cc2)NC=O)cc1	457	32.4	87.1	50.1	–	38	–	–	–	–
CSc1ccc(Cc2ccncn2)cc1	63.1	2950	11.7	16.6	9.33	67.6	–	–	–	–
CSc1ccc(CC(N)Cc2ccc(SC)cc2)cc1	126	18.6	25.1	24.5	22.4	631	–	Toxic	–	–
CSc1ccc(CC(C)NC(C)Cc2ccc(SC)cc2)cc1 (configuration not stated)	25.1	22.4	26.3	25.7	16.2	27.5	–	–	–	–
CCC(Cc1ccc(SC)cc1)NC (configuration not stated)	66.1	–	417	55	–	–	–	–	–	–
CSc1ccc(CC(C)N)cc1 (configuration not stated) [4-METHYLTHIOAMPHETAMINE]	22.4	513	41.7	22.4	–	295	–	–	2370	3070
CNC(C)Cc1ccc2c(c1)OCO2 (configuration not stated) [MIDOMAFETAMINE]	1550	–	1950	490	–	–	–	–	–	–
CCNC(Cc1ccc(SC)cc1)Cc1ccc(SC)cc1	263	13.8	26.9	25.7	17	229	–	Toxic	–	–
CSc1ccc(CC(C)NC=O)cc1 (configuration not stated)	372	> 10000	2290	1350	2880	> 10000	–	Non-toxic	–	–
CCC(Cc1ccc(SC)cc1)NC=O (configuration not stated)	79.4	> 10000	1120	64.6	61.7	741	–	Toxic	–	–
CSc1ccc(CC(Cc2ccc(SC)cc2)NC(C)=O)cc1	25.7	603	83.2	38.9	50.1	4170	–	Non-toxic	–	–
CSc1ccc(C/C(C)=N/O)cc1	1740	339	67.6	214	3020	776	–	Toxic	–	–
